This is a sample that favours compounds with a hit; in the whole collection about 3.5% have one here.
HTRA1 inhibitor – blocks human HTRA1 serine peptidase. recombinant HTRA1, FP-rhodamine activity-based probe, fluorescence polarization. Q92743. 340,000 tested, 0.5% active. inhibition, % at 5.96 µM; in the data active means inhibition above about 36%;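 further: 0% = enzyme with DMSO and 100% = wells lacking enzyme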
PRMT1 inh – inhibitors of human PRMT1. recombinant PRMT1, activity-based probe fluorescence polarization. inhibition, % at 2.79 µM. 370,000 tested, 1.3% active. AID 652257;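 active means inhibition above about 21% made by adding two undisclosed values, limit read from the data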
TCR CD3 inh – blocks the human TCR-CD3 interaction; 360,000 tested, 0.37% active; TAMRA-labeled TCR probe fluorescence, biochemical; inhibition, % at 9.4 µM; in the data active means inhibition above about 19%;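 further: recombinant mutant TCR 2C K166C tagged with TAMRA read by polarization; 0% = receptor in buffer alone and 100% = receptor with positive control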
mABHD4 FP – inhibits mouse alpha/beta hydrolase domain 4. AID 720543. 370,000 tested, 0.54% active. purified mABHD4, FP-Rh probe fluorescence polarization. Q8VD66. inhibition, % at 8.92 µM;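 active means inhibition exceeding the mean over every tested compound plus 3 SD, cut at about 30% in these data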;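 further: 0% = plate median of compound wells and 100% = S159A mutant with DMSO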
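Assay system: mABHD4 protein; medium: HEPES pH 7.0, NaCl, Pluronic buffer; dosing: 8.92 µM, single dose; schedule: 45 min + 60 min at 25 °C; signal: FP readout, ex 525 nm / em 598 nm; read-out: normalized percent inhibition of probe labeling; repeats: single replicate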
rCAG binder – molecules binding r(CAG) RNA repeats. r(CAG) RNA repeat, TO-PRO-1 dye displacement fluorescence. inhibition, % at 3 µM. 370,000 tested, 1.3% active;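 active means inhibition above the plate cutoff, the mean of all test compounds on that plate plus 3 SD, cut at about 35% in these data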;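 further: 0% = DMSO alone and 100% = 100 µM mitoxantrone as full dye displacement; higher means more dye released from RNA so lower well fluorescence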
SIAE inh – inhibitors of human sialic acid acetylesterase SIAE. inhibition, % at 9.66 µM. Q9HAT2. AID 1053197. 370,000 tested, 0.69% active. SIAE FP-Rh probe binding, fluorescence polarization;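 active means inhibition above a cutoff: mean of compounds within the control limits plus 3 SD of those, cut at about 17% in these data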;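 further: 0% = plate median of compound wells and 100% = probe without SIAE protein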
Target sequence (Q9HAT2 whole entry, looked up): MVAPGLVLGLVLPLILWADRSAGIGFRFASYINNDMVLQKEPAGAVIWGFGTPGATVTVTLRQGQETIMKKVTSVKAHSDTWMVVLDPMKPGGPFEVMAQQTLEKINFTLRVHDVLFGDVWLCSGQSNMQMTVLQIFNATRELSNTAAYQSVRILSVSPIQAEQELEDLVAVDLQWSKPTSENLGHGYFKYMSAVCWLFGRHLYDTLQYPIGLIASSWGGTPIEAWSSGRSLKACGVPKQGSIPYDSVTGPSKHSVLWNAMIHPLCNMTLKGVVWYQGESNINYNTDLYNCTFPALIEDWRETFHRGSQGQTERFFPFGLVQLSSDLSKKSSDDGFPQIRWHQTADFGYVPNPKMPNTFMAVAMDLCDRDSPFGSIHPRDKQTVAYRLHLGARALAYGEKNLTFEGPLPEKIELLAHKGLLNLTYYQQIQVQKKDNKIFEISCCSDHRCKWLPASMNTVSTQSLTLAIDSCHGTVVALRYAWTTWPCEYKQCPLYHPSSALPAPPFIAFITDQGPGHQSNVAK
rCAG bind conf – r(CAG) RNA repeat binding, confirmation. shares compounds with rCAG binder. TO-PRO-1 dye displacement fluorescence. inhibition, % at 3 µM. 4,300 tested, 70% active. AID 652065;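 active means inhibition above a per-plate cutoff, the mean inhibition of sample wells plus 3 SD, cut at about 35% in these data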;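 further: loss of TO-PRO-1 fluorescence as compound displaces dye from 1x1 AA loop RNA; 0% = DMSO only wells and 100% = 100 µM mitoxantrone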
DNA CAG counter – disrupts DNA CAG TO-PRO-1 complex, flagging rCAG hits; shares compounds with rCAG binder; d(CAG) DNA oligo TO-PRO-1 dye displacement, fluorescence; inhibition, % at 3 µM; 4,300 tested, 94% active;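 active means inhibition above its plate's cutoff, the mean test-well inhibition plus 3 SD, cut at about 4.8% in these data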;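 further: 0% = DNA dye mix with DMSO and 100% = 100 µM mitoxantrone; hits displace the dye from DNA and so lower well fluorescence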
DNA CAG DR – DNA CAG dye complex inhibition, dose response counter-screen; 250 tested, 20% active; DNA CAG/GTC duplex TO-PRO-1 dye displacement fluorescence; shares compounds with rCAG binder; IC50, µM; in the data active means IC50 below about 10 µM
* marks the source's active call; other numbers are inactive results; i = inactive; · = no result shown.

SMILES	HTRA1 inhibitor	PRMT1 inh	TCR CD3 inh	mABHD4 FP	rCAG binder	SIAE inh	rCAG bind conf	DNA CAG counter	others
Cn1c(NN)nc2sc3c(c2c1=O)CC(C)(C)OC3	14	1	2	-1	5	8	·	·
O=C(CN(C(=O)OCC1c2ccccc2-c2ccccc21)[C@@H](Cc1ccccc1)C(=O)O)OCc1ccc(C(=O)NCc2ccccc2)cc1	·	1	·	-21	61*	-1	70*	27*	DNA CAG DR=>30
O=C(O)CCC(=O)N1CCc2cc(S(=O)(=O)N(CCc3ccccc3)Cc3ccccc3)ccc21	-29	2	4	-35	63*	-14	70*	30*	DNA CAG DR=i
CC(C)c1cc(C(C)C)c(S(=O)(=O)N2CCC(c3cn4ccccc4n3)CC2)c(C(C)C)c1	·	3	·	-2	6	3	·	·
CCCCNC(=O)C1(C(=O)c2ccc(OC)cc2)CC(c2ccccc2C(F)(F)F)=NO1 (stereo unspecified)	·	2	·	3	0	0	·	·
Cc1noc(NS(=O)(=O)c2ccc(NC(=O)CSc3nnc4c(n3)[nH]c3ccccc34)cc2)c1C	-11	7	1	-11	65*	-27	67*	32*
O=C(C1CC1)C1(C(=O)N2CCOCC2)CC(c2ccccn2)=NO1 (stereo unspecified)	·	-2	·	-5	1	3	·	·
COc1cc(C)ccc1S(=O)(=O)NC(=O)C1(C)CCN1C(=O)c1ccc(C2CCCCC2)cc1 (stereo unspecified)	·	1	7	-2	40*	4	38*	8.3*
Cc1ccc2nc(-c3ccncc3)c(NC3CCCC3)n2c1	-6	-5	-8	-3	-9	4	·	·
O=S(c1cc(Cl)cc(Cl)c1O)c1cc(Cl)cc(Cl)c1O	·	1	-5	-84	40*	3	44*	11*	DNA CAG DR=9.4*
O=C(CSc1nnc(SCc2ccccc2)s1)NNC(=S)Nc1ccccc1	-3	15	3	-9	43*	0	52*	18*	DNA CAG DR=>30
O=C(CSCc1cccc(Br)c1)N=Nc1c(O)[nH]c2ccccc12	-14	1	4	-1	6	-1	·	·
CCOC(=O)/C(C#N)=N/Nc1ccc(S(=O)(=O)N2CCc3ccccc32)cc1	-22	4	4	-12	40*	1	42*	15*
CC(=O)c1cc(-c2ccc(Cl)c(C(F)(F)F)c2)c(=O)n2c1CCC2	·	2	·	-3	-1	1	·	·
Cc1cc(C)cc(NC(=O)NC2CCN(S(=O)(=O)c3ccc(F)cc3)CC2)c1	·	2	·	1	2	4	·	·
Cc1cccc(Cn2cc(COC(=O)N3CCOCC3)nn2)c1	·	-2	·	2	3	6	·	·
Cn1c(COc2ccccc2)nnc1SCC(=O)Nc1ccc(S(=O)(=O)Nc2nccs2)cc1	·	-1	·	-2	49*	-3	47*	18*
O=S1(=O)N=C(Nc2ccc(N3CCOCC3)cc2)c2ccccc21	1	-2	2	2	3	-3	·	·
Cc1ccc(S(=O)(=O)NC(=O)C2(C)CCN2C(=O)c2ccccc2CCc2ccccc2)cc1 (stereo unspecified)	·	-2	3	-2	48*	1	48*	14*
CN1C2CCCC1CC(NC(=O)c1nn(C)c3ccccc13)C2 (stereo unspecified)	·	2	·	14	2	6	·	·
Cc1ccc(C(=O)N/C(=C/c2ccco2)C(=O)Nc2cccc(C(=O)O)c2)cc1	·	16	2	15	22	6	·	·

High-throughput results: PubChem, The Scripps Research Institute Molecular Screening Center
